According to ChEMBL document CHEMBL4732208, “Discovery of novel N-alkylcytidines as promising antimicrobial agents” (Eur J Med Chem, 2021):
≈ marks a conversion by molar mass, not a printed value. Calls of active or inactive are those of the source. The calls are words filed in the database; no cut-off is given here.

Columns and labels:
[1] = system: Bacillus subtilis; test: Antibacterial activity against Bacillus subtilis ATCC 6633; type: functional
Method in brief: (§1)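 Strains grown in modified Gause's nutrient medium N 2, inoculum 10⁶ cells/ml. Test compound dissolved in 50% aqueous methanol, added at ten volume percent of the medium. Growth controls: medium without additions, medium with solvent mixture, and clinical antibiotics (amikacin, ciprofloxacin, isoniazid, rifampicin, oxacillin, vancomycin).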

[2] = system: Mycolicibacterium smegmatis; test: Antibacterial activity against Mycobacterium smegmatis mc2155; type: functional
Method in brief: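 Strains were grown in modified Gause's nutrient medium N 2 at 10⁶ cells/ml. The compound was dissolved in 50% aqueous methanol and added at 10 volume percent of the medium. Controls were untreated cultures, medium with the solvent mixture, and clinical antibiotics.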

[3] = system: Leuconostoc mesenteroides; test: Antibacterial activity against Leuconostoc mesenteroides VKPM B-4177; type: functional; method in brief: as §1
[4] = Cytotoxicity against human A549 cells by MTT assay; type: cell-based
Method in brief: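 Adherent A549 cells passaged in DMEM with 10% fetal calf serum and 2 mM glutamine, at 37 °C, 5% CO2, 90% humidity. MTT test. CC50 is the concentration that inhibits culture growth by 50%.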

[5] = system: Staphylococcus aureus; test: Antibacterial activity against Staphylococcus aureus FDA 209 P; type: functional; method in brief: as §1
[6] = system: Staphylococcus aureus; test: Antibacterial activity against Staphylococcus aureus INA 00761; type: functional; method in brief: as §1
[7] = system: Micrococcus luteus; test: Antibacterial activity against Micrococcus luteus NCTC 8340; type: functional; method in brief: as §1
[8] = system: Mycolicibacterium smegmatis; test: Antibacterial activity against Mycobacterium smegmatis VKPM Ac-1339; type: functional; method in brief: as §1
[9] = system: Microascus paisii; test: Antifungal activity against Microascus-paisii SRX7729192 STG-103 assessed as reduction in fungal growth at 0.1 to 3.5 mM measured for 24 days by drop dilution assay relative to control; type: functional; details: dose 0.1-3.5 mM, time 24.0 day
Method in brief: (§2)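 Drop-dilution method. Suspension plated on CDA with or without compound (screening range 0.1–3.5 mM); 5-fluorocytosine positive control. Incubated at 26 °C. Inhibition % = (Dc−Dt)/Dc × 100 from colony diameters; triplicate, repeated at least twice.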

[10] = system: Aspergillus amoenus; test: Antifungal activity against Aspergillus-amoenus SRX7729194 STG-106 assessed as reduction in fungal growth at 0.1 to 3.5 mM measured for 24 days by drop dilution assay relative to control; type: functional; details: dose 0.1-3.5 mM, time 24.0 day; method in brief: as §2
[11] = system: Simplicillium lamellicola; test: Antifungal activity against Simplicilium-lamellicola SRX772919 STG-96 assessed as reduction in fungal growth at 0.1 to 3.5 mM measured for 24 days by drop dilution assay relative to control; type: functional; details: dose 0.1-3.5 mM, time 24.0 day; method in brief: as §2
[12] = system: Aspergillus creber; test: Antifungal activity against Aspergillus-creber SRX7729180 STG-57 assessed as reduction in fungal growth at 0.1 to 3.5 mM measured for 24 days by drop dilution assay relative to control; type: functional; details: dose 0.1-3.5 mM, time 24.0 day; method in brief: as §2
[13] = system: Aspergillus versicolor; test: Antifungal activity against Aspergillus versicolor SRX7729174 STG-25G assessed as reduction in fungal growth at 0.1 to 3.5 mM measured for 24 days by drop dilution assay relative to control; type: functional; details: dose 0.1-3.5 mM, time 24.0 day; method in brief: as §2
[14] = system: Aspergillus; test: Antifungal activity against Aspergillus SRX7729186 STG-93W assessed as reduction in fungal growth at 0.1 to 3.5 mM measured for 24 days by drop dilution assay relative to control; type: functional; details: dose 0.1-3.5 mM, time 24.0 day; method in brief: as §2
[15] = system: Cladosporium halotolerans; test: Antifungal activity against Cladosporium-halotolerans SRX7729178 STG-52B assessed as reduction in fungal growth at 0.1 to 3.5 mM measured for 24 days by drop dilution assay relative to control; type: functional; details: dose 0.1-3.5 mM, time 24.0 day; method in brief: as §2
[16] = system: Aspergillus versicolor; test: Antifungal activity against Aspergillus versicolor SRX7729182 STG-25G assessed as reduction in fungal growth at 0.1 to 3.5 mM measured for 24 days by drop dilution assay relative to control; type: functional; details: dose 0.1-3.5 mM, time 24.0 day; method in brief: as §2
[17] = system: Alternaria chartarum; test: Antifungal activity against Ulocladium chartarum SRX7729176 STG-36 assessed as reduction in fungal growth at 0.1 to 3.5 mM measured for 24 days by drop dilution assay relative to control; type: functional; details: dose 0.1-3.5 mM, time 24.0 day; method in brief: as §2
[18] = system: Cladosporium parahalotolerans; test: Antifungal activity against Cladosporium-parahalotolerans SRX7729188 STG-93B assessed as reduction in fungal growth at 0.1 to 3.5 mM measured for 24 days by drop dilution assay relative to control; type: functional; details: dose 0.1-3.5 mM, time 24.0 day; method in brief: as §2

Structure (SMILES) | MIC [1] [µM] | MIC [2] [µM] | MIC [3] [µM] | CC50 [4] [µM] | MIC [5] [µM] | MIC [6] [µM] | MIC [7] [µM] | MIC [8] [µM] | inhibition [9] | inhibition [10] | inhibition [11] | inhibition [12] | inhibition [13] | inhibition [14] | inhibition [15] | inhibition [16] | inhibition [17] | inhibition [18]
CCCCCCCCCCNc1ccn([C@H]2C[C@H](O)[C@@H](CO)O2)c(=O)n1 | 140 (≈ 51.4 µg/mL) | 140 (≈ 51.4 µg/mL) | 140 (≈ 51.4 µg/mL) | 200 | > 140 | > 140 | 140 (≈ 51.4 µg/mL) | 140 (≈ 51.4 µg/mL) |  |  |  |  |  |  |  |  |  | 
O=C(O)c1cn(C2CC2)c2cc(N3CCNCC3)c(F)cc2c1=O [CIPROFLOXACIN] |  | 15 (≈ 4.97 µg/mL) |  |  | 3 (≈ 0.994 µg/mL) | 12 (≈ 3.98 µg/mL) |  | 12 (≈ 3.98 µg/mL) |  |  |  |  |  |  |  |  |  | 
CCCCCCNc1nc(=O)n([C@H]2C[C@H](O)[C@@H](CO)O2)cc1C | > 200 | > 200 | > 200 | 90 | > 200 | > 200 | > 200 | > 200 |  |  |  |  |  |  |  |  |  | 
CCCCCCCCNc1nc(=O)n([C@H]2C[C@H](O)[C@@H](CO)O2)cc1C | > 200 | > 200 | > 200 | 90 | > 200 | > 200 | > 200 | > 200 | Active | Active | Active | Active | Active | Active | Active | Active | Active | Active
CCCCCCCCNc1ccn([C@H]2C[C@H](O)[C@@H](CO)O2)c(=O)n1 | > 200 | > 200 | > 200 | 90 | > 200 | > 200 | > 200 | > 200 |  |  |  |  |  |  |  |  |  | 
NCC[C@H](O)C(=O)N[C@@H]1C[C@H](N)[C@@H](O[C@H]2O[C@H](CN)[C@@H](O)[C@H](O)[C@H]2O)[C@H](O)[C@H]1O[C@H]1O[C@H](CO)[C@@H](O)[C@H](N)[C@H]1O [AMIKACIN] | 7 (≈ 4.1 µg/mL) | 50 (≈ 29.3 µg/mL) |  |  | 3.4 (≈ 1.99 µg/mL) | 5 (≈ 2.93 µg/mL) | 1 (≈ 0.586 µg/mL) | 29 (≈ 17 µg/mL) |  |  |  |  |  |  |  |  |  | 
CCCCCCCCCCCCNc1ccn([C@H]2C[C@H](O)[C@@H](CO)O2)c(=O)n1 | 70 (≈ 27.7 µg/mL) | 70 (≈ 27.7 µg/mL) | 70 (≈ 27.7 µg/mL) | 100 | 70 (≈ 27.7 µg/mL) | 70 (≈ 27.7 µg/mL) | 70 (≈ 27.7 µg/mL) | 70 (≈ 27.7 µg/mL) |  |  |  |  |  |  |  |  |  | 
CCCCCCCCCCCCCCNc1ccn([C@H]2C[C@H](O)[C@@H](CO)O2)c(=O)n1 | > 200 | > 200 | > 200 | 90 | > 200 | > 200 | > 200 | > 200 |  |  |  |  |  |  |  |  |  | 
CCCCCCCCCCNc1nc(=O)n([C@H]2C[C@H](O)[C@@H](CO)O2)cc1C | 50 (≈ 19.1 µg/mL) | 50 (≈ 19.1 µg/mL) | 50 (≈ 19.1 µg/mL) | 156 | 50 (≈ 19.1 µg/mL) | 50 (≈ 19.1 µg/mL) | 50 (≈ 19.1 µg/mL) | 50 (≈ 19.1 µg/mL) | inactive | inactive | inactive | inactive | inactive | inactive | inactive | inactive | inactive | inactive
O=c1nc(NCCCCc2ccccc2)ccn1[C@H]1C[C@H](O)[C@@H](CO)O1 | > 200 | > 200 | > 200 | 90 | > 200 | > 200 | > 200 | > 200 |  |  |  |  |  |  |  |  |  | 
